167 variants from the RNAGym collection of RNA variant scans (doi:10.1126/science.aae0568) can be followed below.

Variants at the floor of the assay were thinned out.

B1: tRNA (parent)
chain: GUUCCGUUGGCGUAAUGGUAACGCGUCUCCCUCCUAAGGAGAAGACUGCGGGUUCGAGUCCCGUACGGAACG

Variants of B1 are the subject of this series. Briefly: yeast fitness relative to wild type (ratio to wild type); higher = fitter; tRNA-Arg(CCU), competitive growth, 37 C, YPD. In outline: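 Gene amplicons from the start population and from each of six end populations were read by 100-nucleotide paired-end sequencing. Those end populations came from pooled Saccharomyces cerevisiae strains carrying tRNA-Arg(CCU) gene variants at the native locus, competed in YPD at 37°C for 24 hours. Fitness relative to wild type was worked out from changes in genotype frequencies. Genotypes needed ≥ 100 starting reads, and estimates < 0.5 were set to 0.5.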
As for A40U A43G C60G, the yeast fitness was at most 0.5.
The same measure for A42C A70C: 1.02; for A42C A70G: 0.87.
Turning to G41A A45U, the yeast fitness was found to be 1.01.
With A40U A42C A45U U47C A65G the figure was at most 0.5; with G41A C49U C60G A65G, 0.635.
The same measure for G41A U59A A65C G67U: at most 0.5.
With A42C A65U C66U the figure was 0.558.
As to A42C G48A C62U, the yeast fitness amounted to 1.03.
With G41A A43C C66U the figure was 0.517; with A40G G51C U59A C61A A69U, at most 0.5.
Regarding G41A U59A, the yeast fitness was found to be 0.826.
With G41A U59G the figure was 0.822; with A40U G52A, 0.704.
With G41A C60A U64A the figure was at most 0.5; with A42C C66G, 0.684.
The same measure for A42C C66A: 0.688; for A40G G58C: 1.05.
With A40G G58A, the yeast fitness stood at 0.857.
The same measure for A42C A57G: 0.749; for A42C C55U C66U: 0.504.
The same measure for G41C C49U: 0.894; for G41C C49G: 0.702; for A42C U53A: 0.626.
With A40U U47A G58A the figure was at most 0.5; with A40U U47A G58C, 0.579.
Take A40U G48C G63A: the yeast fitness was found to be 0.602.
With A40U A42U C49G G51A C66A G68C the figure was at most 0.5; with A42C A43C C49U A70C, 0.585.
The same measure for A40G C46U: 0.918; for A40G C46G: 0.998; for A40G U53C C61A C62G: at most 0.5.
With A40U G51A the figure was 0.777; with G41A G68C, 0.775; with A40U A43C A69U, 0.851.
Consider A40G G50A U54A, for which the yeast fitness amounted to 0.552.
With A40U A42C, the yeast fitness is 0.752.
G41A A42C G50C A70G: the yeast fitness worked out at 0.621.
The same measure for A40G C46A C61U: 0.782.
The same measure for G41C U54G: at most 0.5; for G41C U54C: 0.889.
Consider A40U C49U, for which the yeast fitness amounted to 0.856.
With A40U C49A the figure was 0.638; with A40U C49G, 0.811.
The same measure for G41U A69U: 0.845; for A40G G48A C66U: 0.769.
The same measure for G41C C62A G68C: at most 0.5; for A42C C46G G67C: 0.612; for A40G G50C A57C G58C: 0.636.
As for A42C A43C A65G, the yeast fitness was 1.09.
With A42C G56C the figure was 0.649; with A40U A42C G67A, 0.534; with A40G A45G G52A, at most 0.5.
As for A42C G48A, the yeast fitness is 1.07.
With A42C G48C the figure was 0.763; with G41C A43G U54A, 0.564; with A40U A43C G68A, 0.605.
The same measure for A42C U59C: 0.901; for A40U A42C C55U: at most 0.5; for A40G G67A: 0.754.
With A40G G67C the figure was 0.956.
In the case of A40G A45U, the yeast fitness was 0.786.
The same measure for A40G A45G: 0.849; for A40G C62G: 0.719.
Consider G41C C61A, for which the yeast fitness was 0.593.
The same measure for G41C C61U: 0.857; for A42C G51A A65U G68A: at most 0.5.
The same measure for A42G A43U U54A: at most 0.5; for G41A A43U: 0.788.
With G41A A43C, the yeast fitness was 0.843.
The same measure for A40G C62U A69C: 0.725; for A42C A45C: 0.854.
A40U G56A: the yeast fitness turned out to be 0.843.
For the variant G41A U64C, the yeast fitness turned out to be 1.07.
The same measure for G41C U59A C61A C66U G68C: at most 0.5; for A42C G58C: 0.975; for A40U C61A: 0.76.
The same measure for A42C G50U: 0.781.
As to A42C G50A, the yeast fitness stood at 0.745.
With G41C A69U the figure was 0.813.
With G41C A69C the figure was 0.858; with A40U A45U U53C, 0.684.
The same measure for G41A A65G: 0.934; for G41A A65U: 0.722.
Regarding A40G C49U G67A, the yeast fitness was at most 0.5.
With A42C G52A the figure was 0.676; with A42C G50C G56A, at most 0.5; with A40U A65C, 0.652.
The same measure for A40U A65U: 0.868; for A40U A69C: 0.851.
For A40U A69U, the yeast fitness was 1.04.
The same measure for A40G G52A U54G C61U: at most 0.5; for A40U C55U: 0.795; for A40U C55G: 0.664.
For A40U U54A A70U, the yeast fitness was determined as 0.548.
The same measure for G41C C46A C62G: 0.551; for A40U G44A C61A: 0.511.
The same measure for A40G C60G G63C: at most 0.5.
With A42C G68C the figure was 0.657.
As for G41A U47C C62U, the yeast fitness is at most 0.5.
With A40G G51C the figure was 0.664.
In the case of A40G U59C C60A U64A, the yeast fitness is at most 0.5.
With A40U A45U G63A the figure was 0.689.
With A40G C55A the figure was 0.626; with A40G C55G, 0.621.
As to G41C A43G, the yeast fitness turned out to be 0.898.
With G41C A43U the figure was 0.957; with A40U G67C, 0.755; with A40U A43C U53C G68A, at most 0.5.
On to A40G C46G C60U, for which the yeast fitness was at most 0.5.
The same measure for G41A G58C: 0.929; for A40G G44A: 0.717.
With G41A U53A C61A G68C the figure was 0.584; with A42C C61G, 0.721.
The same measure for A42C A57G C61U: at most 0.5; for A42C C49G: 0.759.
With A42C C49A, the yeast fitness was determined as 0.62.
The same measure for G41A G56C G63A U64C G67C: at most 0.5; for G41C G56A A65G C66U: at most 0.5.
With G41A G51A A70C the figure was 0.542; with G41A C55G, 0.605; with G41A C55U, 0.885.
As for A40G G50C, the yeast fitness was found to be 0.649.
The same measure for A42C U47C: 1.09.
Turning to A42C C62A C66G, the yeast fitness is at most 0.5.
The same measure for G41C A45U: 0.778; for G41C A45G: 0.778.
The same measure for A40G G63A: 0.819; for G41A G51A: 0.664; for G41A G51C: at most 0.5.
With A40U U54C A70U the figure was 0.695.
In the case of A40U A57G U64G, the yeast fitness is at most 0.5.
With G41A A43U G63A the figure was at most 0.5; with G41C C66U, 0.83.
With A40G C49U A65C the figure was 0.941.
Take G41A C49A: the yeast fitness turned out to be 0.663.
With G41A C49G the figure was 0.655; with G41A C49U, 0.921; with A40G G44A A45U C49U, at most 0.5.
With A40U A43U A70U the figure was 0.664; with G41A U53C, 0.626.
As for G41A A65G A70G, the yeast fitness worked out at 0.63.
The same measure for G41A C66G: 0.625.
With A40U A69U A70C the figure was 0.725.
As to A40G C55U A65C, the yeast fitness came out at 0.525.
With A42C A69C the figure was 0.939.
With A42C C55A U59C the figure was 0.661; with A42G A45C, 0.856; with A42C G44A U53A, at most 0.5.
With A42C C46G A65U G67C the figure was at most 0.5.
As for A42C G50C C66U, the yeast fitness was 0.534.
With G41C C62U the figure was 0.802; with A40G A69C, 0.861; with A42G A43G C49U, 0.556.
On to G41U G52C, for which the yeast fitness came out at 0.584.
With A40U C55U A65C the figure was at most 0.5; with A42C G52A G56C, at most 0.5.
The same measure for A40G C66A: 0.694.
With G41A C49A G50C G68C the figure was at most 0.5.
As for A40U A42C C55U C62U, the yeast fitness is at most 0.5.
Turning to A42C A43C C60G C61G C62U, the yeast fitness was at most 0.5.
The same measure for A40G G41A: 0.825; for G41C A70G: 0.829; for G41C A70C: 0.858.
With G41C A70U the figure was 0.88; with G41A G51A C60G A65G, at most 0.5.
With G41A A57G the figure was 0.828.
